According to PMC9727797 (Molecular Biology of the Cell, 2022):

What was measured:
HSET = molecular target: T1, HSET (Homo sapiens, UniProt Q9BW19); experiment: Microtubule gliding assay, HSET; format: biochemical; settings: 24 µM Munesib-1 or 100 µM Fift-IN
T1 sequence (Q9BW19 1-673): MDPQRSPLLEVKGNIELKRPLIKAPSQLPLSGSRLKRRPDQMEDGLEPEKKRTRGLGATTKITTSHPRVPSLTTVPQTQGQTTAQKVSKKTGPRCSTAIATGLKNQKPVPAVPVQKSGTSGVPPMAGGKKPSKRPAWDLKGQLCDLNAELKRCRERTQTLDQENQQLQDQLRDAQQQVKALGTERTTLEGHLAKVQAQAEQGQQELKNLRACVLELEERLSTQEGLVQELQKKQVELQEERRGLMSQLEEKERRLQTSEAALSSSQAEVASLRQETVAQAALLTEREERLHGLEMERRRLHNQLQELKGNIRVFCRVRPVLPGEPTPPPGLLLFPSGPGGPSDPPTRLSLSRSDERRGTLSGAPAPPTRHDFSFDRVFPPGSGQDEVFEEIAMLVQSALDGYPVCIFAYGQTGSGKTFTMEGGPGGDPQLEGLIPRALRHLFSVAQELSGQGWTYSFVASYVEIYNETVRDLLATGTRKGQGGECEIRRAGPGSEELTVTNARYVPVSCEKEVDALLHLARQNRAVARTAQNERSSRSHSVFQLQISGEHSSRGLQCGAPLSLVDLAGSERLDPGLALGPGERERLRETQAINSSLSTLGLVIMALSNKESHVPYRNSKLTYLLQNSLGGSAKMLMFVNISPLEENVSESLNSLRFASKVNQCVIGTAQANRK
Summary of the method: (§1)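 Gliding assays with other motors used His6-Eg5, His6-EGFP-HSET or K560 (truncated kinesin-1), with test compound at 24 µM or 100 µM. Frames were captured every 5 s for 1 min at 100×. Velocity was the distance travelled in 1 min, from ≥15 microtubules at each of three locations (n ≥ 50 per slide).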

[1] = molecular target: T2, K560, a truncated form of kinesin-1 (Homo sapiens, UniProt P33176); experiment: Microtubule gliding assay, K560; format: biochemical; settings: 24 µM Munesib-1 or 100 µM Fift-IN
T2 sequence (P33176 1-560 limits assumed): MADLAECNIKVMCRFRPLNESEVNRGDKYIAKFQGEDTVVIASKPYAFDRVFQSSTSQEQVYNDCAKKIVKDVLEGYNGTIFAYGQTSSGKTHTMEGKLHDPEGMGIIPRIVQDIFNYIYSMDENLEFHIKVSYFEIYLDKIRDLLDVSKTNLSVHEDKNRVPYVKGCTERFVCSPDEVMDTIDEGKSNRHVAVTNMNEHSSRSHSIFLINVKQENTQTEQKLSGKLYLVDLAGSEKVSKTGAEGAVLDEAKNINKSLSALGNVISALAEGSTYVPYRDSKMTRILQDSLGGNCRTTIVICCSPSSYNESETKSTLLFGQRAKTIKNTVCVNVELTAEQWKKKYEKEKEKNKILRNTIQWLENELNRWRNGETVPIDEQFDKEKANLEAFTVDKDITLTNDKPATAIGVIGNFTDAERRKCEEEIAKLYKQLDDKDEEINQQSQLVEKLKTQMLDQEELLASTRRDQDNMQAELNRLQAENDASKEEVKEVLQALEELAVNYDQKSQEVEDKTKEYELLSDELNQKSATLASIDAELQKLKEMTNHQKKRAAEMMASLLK
Summary of the method: as §1

inhibition of microtubule gliding, HSET (HSET): neither substantially inhibited | inhibition of microtubule gliding, K560 [1]: neither substantially inhibited
SMILES: COC(=O)c1ccc2c(c1)N(C)S(=O)(=O)c1cnc(SC)nc1-2 [Munesib-1, Methyl 6-methyl-2-(methylthio)-6H-benzo[c]pyrimido[4,5-e][1,2]thiazine-8-carboxylate 5,5-dioxide]
